# Laboratory results: ChEMBL document CHEMBL1681740, “Quinolizidinone carboxylic acid selective M1 allosteric modulators: SAR in the piperidine series” (Bioorg Med Chem Lett, 2011)
# Positions count from the first letter of the chain named. The source made the active and inactive calls. The calls are words filed in the database; no cut-off is given here.
# System: Brain
# Test: Drug uptake in Sprague-Dawley rat brain at 10 mg/kg, po
# Format: ADME, organism-based
# Design: dose 10 mg/kg, route oral
# Details: in vivo, read-out: Drug uptake
# In short: (§1)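 Sprague-Dawley rats dosed orally at 10 mg/kg in 0.5% methocel. Drug levels measured by bioanalysis of plasma, brain and CSF; brain/plasma ratio derived from these. Interanimal variability under 20%.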
row,SMILES,concentration [nM]
1,O=C(O)c1cc(CN2CCc3cc(Cl)ccc3C2)c2ccccn2c1=O,3690
2,Cc1ccc(C2CCN(Cc3cc(C(=O)O)c(=O)n4ccccc34)CC2)cc1,5780
3,O=C(O)c1cc(CN2CCc3ccccc3C2c2ccncc2)c2ccccn2c1=O (stereo unspecified),1340

# Biological target: T1, Muscarinic acetylcholine receptor M1 (Homo sapiens) (UniProt P11229)
# T1 sequence (whole entry): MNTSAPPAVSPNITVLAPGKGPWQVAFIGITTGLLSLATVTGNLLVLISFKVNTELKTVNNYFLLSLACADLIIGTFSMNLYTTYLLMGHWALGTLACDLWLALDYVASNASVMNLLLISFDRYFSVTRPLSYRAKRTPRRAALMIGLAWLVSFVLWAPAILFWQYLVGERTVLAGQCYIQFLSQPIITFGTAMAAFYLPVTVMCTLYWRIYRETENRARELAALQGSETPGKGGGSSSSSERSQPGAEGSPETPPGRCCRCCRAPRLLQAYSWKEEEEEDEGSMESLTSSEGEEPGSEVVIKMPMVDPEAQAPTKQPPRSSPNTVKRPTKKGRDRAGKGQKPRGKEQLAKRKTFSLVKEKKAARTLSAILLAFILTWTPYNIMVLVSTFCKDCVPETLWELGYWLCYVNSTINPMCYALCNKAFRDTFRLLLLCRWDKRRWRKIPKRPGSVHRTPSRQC
# Test: Positive allosteric modulation at human muscarinic M1 receptor expressing CHO cells assessed as potentiation of acetylcholine-induced calcium mobilization at 0.1 to 1 uM by FLIPR assay
# Format: functional, cell-based
# Details: not given
# In short: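 Human M1-expressing CHO cells; calcium mobilization read-out. Acetylcholine dose–response curves run with modulator at rising concentrations from 0.1 to 1 μM; fold potentiation taken from the leftward shift of the curve.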
row,SMILES,Activity
1,O=C(O)c1cc(CN2CCc3cc(Cl)ccc3C2)c2ccccn2c1=O,Active
2,Cc1ccc(C2CCN(Cc3cc(C(=O)O)c(=O)n4ccccc34)CC2)cc1,Active

# System: not listed separately
# Test: Ratio of drug uptake in CSF to fraction unbound in plasma in rat
# Format: ADME, cell-free
# Details: not given
# In short: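 Sprague-Dawley rats, oral 10 mg/kg in 0.5% methocel. CSF level divided by unbound plasma level, with unbound plasma derived using rat plasma protein binding values.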
row,SMILES,Ratio
1,O=C(O)c1cc(CN2CCc3cc(Cl)ccc3C2)c2ccccn2c1=O,0.63
2,N#Cc1ccc(N2CCN(Cc3cc(C(=O)O)c(=O)n4ccccc34)CC2)cc1,0.42
3,Cc1ccc(C2CCN(Cc3cc(C(=O)O)c(=O)n4ccccc34)CC2)cc1,0.7
4,O=C(O)c1cc(CN2CCc3ccccc3C2c2ccncc2)c2ccccn2c1=O (stereo unspecified),0.37

# System: Mus musculus
# Test: Antiamnesic activity against in contextual fear conditioning B6SJL mouse modle assessed as reversal of scopolamine-induced episodic memory deficit in at 3 mg/kg
# Format: functional, organism-based
# Design: dose 3 mg/kg
# Details: not given
# In short: (§2)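 Contextual fear conditioning model of episodic memory in B6SJL mice; scopolamine-induced deficit; test agents given at 3, 10 and 30 mpk; read-out is reversal of the scopolamine deficit.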
row,SMILES,Activity
1,O=C(O)c1cc(CN2CCc3cc(Cl)ccc3C2)c2ccccn2c1=O,inactive
2,Cc1ccc(C2CCN(Cc3cc(C(=O)O)c(=O)n4ccccc34)CC2)cc1,inactive

# System: Plasma
# Test: Plasma concentration in B6SJL mouse at 30 mg/kg
# Format: ADME, organism-based
# Design: dose 30 mg/kg
# Details: in vivo
# In short: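 Plasma drug levels in B6SJL mice measured after 30 mpk dosing in the contextual fear conditioning study.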
row,SMILES,concentration [nM]
1,O=C(O)c1cc(CN2CCc3cc(Cl)ccc3C2)c2ccccn2c1=O,16000
2,Cc1ccc(C2CCN(Cc3cc(C(=O)O)c(=O)n4ccccc34)CC2)cc1,31000

# Biological target: T2, Muscarinic acetylcholine receptor M1 (Rattus norvegicus) (UniProt P08482)
# T2 sequence (whole entry): T1 sequence (whole entry) with A5V, T254S, P309S, R320K, A337G, I413V
# Test: Positive allosteric modulation at rat muscarinic M1 receptor
# Details: not given
row,SMILES,IP [nM]
1,Cc1ccc(C2CCN(Cc3cc(C(=O)O)c(=O)n4ccccc34)CC2)cc1,760

# System: not listed separately
# Test: Drug uptake in Sprague-Dawley rat CSF at 10 mg/kg, po
# Format: ADME, organism-based, Cerebrospinal fluid
# Design: dose 10 mg/kg, route oral
# Details: in vivo, read-out: Drug uptake
# In short: as §1
row,SMILES,concentration [nM]
1,O=C(O)c1cc(CN2CCc3cc(Cl)ccc3C2)c2ccccn2c1=O,86
2,Cc1ccc(C2CCN(Cc3cc(C(=O)O)c(=O)n4ccccc34)CC2)cc1,28
3,O=C(O)c1cc(CN2CCc3ccccc3C2c2ccncc2)c2ccccn2c1=O (stereo unspecified),230

# System: Plasma
# Test: Plasma concentration in Sprague-Dawley rat at 10 mg/kg, po
# Format: ADME, organism-based
# Design: dose 10 mg/kg, route oral
# Details: in vivo
# In short: as §1
row,SMILES,concentration [nM]
1,O=C(O)c1cc(CN2CCc3cc(Cl)ccc3C2)c2ccccn2c1=O,4240
2,Cc1ccc(C2CCN(Cc3cc(C(=O)O)c(=O)n4ccccc34)CC2)cc1,915
3,O=C(O)c1cc(CN2CCC(c3nc4ccccc4[nH]3)CC2)c2ccccn2c1=O,132
4,O=C(O)c1cc(CN2CCc3ccccc3C2c2ccncc2)c2ccccn2c1=O (stereo unspecified),9780

# System: not listed separately
# Test: Plasma protein binding in rat
# Format: ADME, cell-free
# Details: read-out: PPB (converted)
row,SMILES,fraction unbound
1,O=C(O)c1cc(CN2CCc3cc(Cl)ccc3C2)c2ccccn2c1=O,0.04
2,O=C(O)c1cc(CN2CCC(n3cnc4ccccc43)CC2)c2ccccn2c1=O,0.24
3,Cc1ccc(C2CCN(Cc3cc(C(=O)O)c(=O)n4ccccc34)CC2)cc1,0.11
4,O=C(O)c1cc(CN2CCC(c3nc4ccccc4[nH]3)CC2)c2ccccn2c1=O,0.23
5,O=C(O)c1cc(CN2CCc3ccccc3C2c2ccncc2)c2ccccn2c1=O (stereo unspecified),0.06

# System: not listed separately
# Test: Plasma protein binding in human
# Format: ADME, cell-free
# Details: read-out: PPB (converted)
row,SMILES,fraction unbound
1,O=C(O)c1cc(CN2CCc3cc(Cl)ccc3C2)c2ccccn2c1=O,0.02
2,O=C(O)c1cc(CN2CCC(n3cnc4ccccc43)CC2)c2ccccn2c1=O,0.21
3,Cc1ccc(C2CCN(Cc3cc(C(=O)O)c(=O)n4ccccc34)CC2)cc1,0.09
4,O=C(O)c1cc(CN2CCC(c3nc4ccccc4[nH]3)CC2)c2ccccn2c1=O,0.18
5,O=C(O)c1cc(CN2CCc3ccccc3C2c2ccncc2)c2ccccn2c1=O (stereo unspecified),0.04

# Biological target: T1, Muscarinic acetylcholine receptor M1 (Homo sapiens)
# Test: Positive allosteric modulation at human muscarinic M1 receptor expressing CHO cells assessed as potentiation of acetylcholine-induced calcium mobilization by FLIPR assay
# Format: functional, cell-based
# Details: not given
# In short: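 CHO cells expressing human M1 receptor. Inflection point determined in the presence of an EC20 concentration of acetylcholine. Mean of at least two experiments; interassay variability ±30%.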
row,SMILES,IP [µM]
1,O=C(O)c1cc(CN2CCC(c3ccc(F)nc3)CC2)c2ccccn2c1=O,2.1
2,CSc1ccc2c(c1)CCN(Cc1cc(C(=O)O)c(=O)n3ccccc13)C2,> 10
3,O=C(O)c1cc(CN2CCC(c3cccnc3F)CC2)c2ccccn2c1=O,0.84
4,N#Cc1ccc2c(c1)CCN(Cc1cc(C(=O)O)c(=O)n3ccccc13)C2,0.61
5,O=C(O)c1cc(CN2CCc3cc(Cl)ccc3C2)c2ccccn2c1=O,0.33
6,O=C(O)c1cc(CN2CCC(c3ccncc3)CC2)c2ccccn2c1=O,0.95
7,O=C(O)c1cc(CN2CCC(c3ccccc3)CC2)c2ccccn2c1=O,1.3
8,O=C(O)c1cc(CN2CCC(c3cccc(Cl)c3)CC2)c2ccccn2c1=O,0.91
9,O=C(O)c1cc(CN2CCC(c3ccc(Cl)cc3)CC2)c2ccccn2c1=O,0.77
10,O=C(O)c1cc(CN2CCc3cc(F)ccc3C2)c2ccccn2c1=O,0.78
11,O=C(O)c1cc(CN2CCC(n3nnc4ccccc43)CC2)c2ccccn2c1=O,6
12,O=C(O)c1cc(CN2CCc3ccc(Cl)cc3C2)c2ccccn2c1=O,0.63
13,O=C(O)c1cc(CN2CCC(c3cccc(F)c3)CC2)c2ccccn2c1=O,1.5
14,O=C(O)c1cc(CN2CCC(c3cccc(F)n3)CC2)c2ccccn2c1=O,2.2
15,O=C(O)c1cc(CN2CCC(n3ccnc3)CC2)c2ccccn2c1=O,1.9
16,O=C(O)c1cc(CN2CCc3ccccc3C2c2ccccc2)c2ccccn2c1=O (stereo unspecified),0.56
17,O=C(O)c1cc(CN2CCC(c3ncccn3)CC2)c2ccccn2c1=O,13
18,O=C(O)c1cc(CN2CCc3ccccc3C2c2ccccc2F)c2ccccn2c1=O (stereo unspecified),0.15
19,O=C(O)c1cc(CN2CCc3cc(Br)ccc3C2)c2ccccn2c1=O,0.63
20,COC(=O)C1c2ccccc2CCN1Cc1cc(C(=O)O)c(=O)n2ccccc12 (stereo unspecified),1.7
21,CCOC(=O)C1Cc2ccccc2CN1Cc1cc(C(=O)O)c(=O)n2ccccc12 (stereo unspecified),> 100
22,O=C(O)c1cc(CN2CCC(c3cnccn3)CC2)c2ccccn2c1=O,11
23,O=C(O)c1cc(CN2CCC(n3cnc4ccccc43)CC2)c2ccccn2c1=O,0.55
24,N#Cc1ccc(N2CCN(Cc3cc(C(=O)O)c(=O)n4ccccc34)CC2)cc1,0.52
25,Cc1ccc(C2CCN(Cc3cc(C(=O)O)c(=O)n4ccccc34)CC2)cc1,1.7
26,O=C(O)c1cc(CN2CCC(c3nc4ccccc4[nH]3)CC2)c2ccccn2c1=O,0.12
27,O=C(O)c1cc(CN2CCc3ccccc3C2c2ccncc2)c2ccccn2c1=O (stereo unspecified),0.053

# System: not listed separately
# Test: Ratio of drug uptake in CSF to fraction unbound in plasma in P-gp knock out CF-1 mouse after 30 mins
# Format: ADME, cell-free
# Details: 0.5 h
# In short: (§3)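 CF-1 mice, wild type and P-gp knockout, were treated with the compound. Plasma and CSF were collected 30 minutes after treatment. The value is the CSF concentration divided by the unbound plasma concentration (CSF/U plasma ratio), reported separately for each genotype.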
row,SMILES,Ratio
1,Cc1ccc(C2CCN(Cc3cc(C(=O)O)c(=O)n4ccccc34)CC2)cc1,0.42

# System: Mus musculus
# Test: Antiamnesic activity against in contextual fear conditioning B6SJL mouse modle assessed as reversal of scopolamine-induced episodic memory deficit in at 30 mg/kg
# Format: functional, organism-based
# Design: dose 30 mg/kg
# Details: not given
# In short: as §2
row,SMILES,Activity
1,O=C(O)c1cc(CN2CCc3cc(Cl)ccc3C2)c2ccccn2c1=O,inactive
2,Cc1ccc(C2CCN(Cc3cc(C(=O)O)c(=O)n4ccccc34)CC2)cc1,inactive

# System: not listed separately
# Test: Distribution coefficient, log D of the compound
# Format: physicochemical
# Details: octanol/water
row,SMILES,logD
1,O=C(O)c1cc(CN2CCc3cc(Cl)ccc3C2)c2ccccn2c1=O,2.37
2,O=C(O)c1cc(CN2CCC(n3cnc4ccccc43)CC2)c2ccccn2c1=O,0.92
3,Cc1ccc(C2CCN(Cc3cc(C(=O)O)c(=O)n4ccccc34)CC2)cc1,2.97

# System: not listed separately
# Test: Ratio of drug uptake in CSF to fraction unbound in plasma in wild type CF-1 mouse after 30 mins
# Format: ADME, cell-free
# Details: 0.5 h
# In short: as §3
row,SMILES,Ratio
1,Cc1ccc(C2CCN(Cc3cc(C(=O)O)c(=O)n4ccccc34)CC2)cc1,0.37

# System: not listed separately
# Test: Ratio of drug uptake in brain to plasma in Sprague-Dawley rat at 10 mg/kg, po
# Format: ADME, organism-based
# Design: dose 10 mg/kg, route oral
# Details: read-out: BPR
# In short: as §1
row,SMILES,Kp
1,O=C(O)c1cc(CN2CCc3cc(Cl)ccc3C2)c2ccccn2c1=O,0.86
2,Cc1ccc(C2CCN(Cc3cc(C(=O)O)c(=O)n4ccccc34)CC2)cc1,6
3,O=C(O)c1cc(CN2CCc3ccccc3C2c2ccncc2)c2ccccn2c1=O (stereo unspecified),0.14

# Biological target: Voltage-gated inwardly rectifying potassium channel KCNH2 (Homo sapiens, UniProt Q12809)
# Sequence (Q12809 whole entry): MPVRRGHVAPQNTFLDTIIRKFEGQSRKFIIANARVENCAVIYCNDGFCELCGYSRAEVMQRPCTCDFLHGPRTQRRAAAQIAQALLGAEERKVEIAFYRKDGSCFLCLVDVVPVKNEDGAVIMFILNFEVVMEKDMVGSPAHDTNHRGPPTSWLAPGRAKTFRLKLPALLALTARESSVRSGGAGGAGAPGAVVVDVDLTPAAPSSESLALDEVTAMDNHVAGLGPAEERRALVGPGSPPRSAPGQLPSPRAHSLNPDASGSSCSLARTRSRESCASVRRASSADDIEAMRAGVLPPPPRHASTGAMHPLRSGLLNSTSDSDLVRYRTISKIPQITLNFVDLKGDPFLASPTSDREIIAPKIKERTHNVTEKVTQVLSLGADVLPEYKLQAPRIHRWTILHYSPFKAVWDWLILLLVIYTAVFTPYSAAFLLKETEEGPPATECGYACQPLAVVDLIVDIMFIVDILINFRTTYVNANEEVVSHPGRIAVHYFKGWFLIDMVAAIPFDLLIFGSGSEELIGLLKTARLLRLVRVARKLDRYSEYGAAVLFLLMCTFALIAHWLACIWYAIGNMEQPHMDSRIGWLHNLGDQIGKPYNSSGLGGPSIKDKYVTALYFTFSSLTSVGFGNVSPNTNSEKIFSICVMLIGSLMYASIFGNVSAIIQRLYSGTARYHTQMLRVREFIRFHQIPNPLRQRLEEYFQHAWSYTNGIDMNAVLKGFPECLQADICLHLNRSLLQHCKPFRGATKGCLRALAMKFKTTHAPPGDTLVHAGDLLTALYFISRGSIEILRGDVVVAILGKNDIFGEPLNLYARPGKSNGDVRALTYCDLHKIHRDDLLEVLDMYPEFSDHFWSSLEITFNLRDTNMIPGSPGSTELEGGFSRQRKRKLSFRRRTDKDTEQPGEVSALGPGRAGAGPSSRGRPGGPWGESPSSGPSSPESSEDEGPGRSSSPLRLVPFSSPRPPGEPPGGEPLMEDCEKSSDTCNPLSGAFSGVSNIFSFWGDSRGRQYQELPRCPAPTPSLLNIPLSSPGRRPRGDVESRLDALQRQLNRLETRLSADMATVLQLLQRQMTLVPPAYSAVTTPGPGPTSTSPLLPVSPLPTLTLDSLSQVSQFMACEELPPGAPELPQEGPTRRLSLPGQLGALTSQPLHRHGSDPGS
# Test: Binding affinity to human ERG at <1 uM
# Details: not given
row,SMILES,Activity
1,O=C(O)c1cc(CN2CCc3ccccc3C2c2ccncc2)c2ccccn2c1=O (stereo unspecified),Active

# System: Mus musculus
# Test: Antiamnesic activity against in contextual fear conditioning B6SJL mouse modle assessed as reversal of scopolamine-induced episodic memory deficit in at 10 mg/kg
# Format: functional, organism-based
# Design: dose 10 mg/kg
# Details: not given
# In short: as §2
row,SMILES,Activity
1,O=C(O)c1cc(CN2CCc3cc(Cl)ccc3C2)c2ccccn2c1=O,inactive
2,Cc1ccc(C2CCN(Cc3cc(C(=O)O)c(=O)n4ccccc34)CC2)cc1,inactive
